ChEMBL document CHEMBL1149558, “Synthesis of symmetrical C- and pseudo-symmetrical O-linked disaccharide analogs for arabinosyltransferase inhibitory activity in Mycobacterium tuberculosis” (Bioorg Med Chem Lett, 2007)
Converted amounts (≈) assume the structure as drawn. The source made the active and inactive calls. The calls are words filed in the database; no cut-off is given here.

These molecules were tested on Mycobacterium avium (assay: Antimycobacterial activity against Mycobacterium avium at 12.8 ug/mL). Conditions: not given.
Assay type: functional, organism-based
In short: (§1)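 Colorimetric broth microdilution against M. tuberculosis H37Ra (ATCC 25177) and M. avium NJ 211. Initial screen at 1.28 and 12.8 μg/mL. Activity was confirmed with […] dilutions at 16, 8 and 4 μg/mL to set the MIC.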

SMILES	Activity
CC(C)(C)[Si](C)(C)O[C@H]1[C@H](O[Si](C)(C)C(C)(C)C)[C@@H](CN(CC2CCCCC2)CC2CCCCC2)O[C@@H]1CO[C@H]1O[C@H](CN(CC2CCCCC2)CC2CCCCC2)[C@@H](O)[C@@H]1O	inactive
CC(C)(C)[Si](C)(C)O[C@H]1[C@H](O[Si](C)(C)C(C)(C)C)[C@@H](CO[C@H]2O[C@H](CN=[N+]=[N-])[C@@H](O)[C@@H]2O)O[C@@H]1CN=[N+]=[N-]	inactive

What follows are molecules tested against T1, Probable arabinosyltransferase A (Mycobacterium tuberculosis) (UniProt P9WNL9) (assay: Inhibition of Mycobacterium smegmatis arabinosyl transferase assessed as [14C]arabinofuranose incorporation at 3.6 mM). Conditions: Mycolicibacterium smegmatis.
T1 sequence (whole entry): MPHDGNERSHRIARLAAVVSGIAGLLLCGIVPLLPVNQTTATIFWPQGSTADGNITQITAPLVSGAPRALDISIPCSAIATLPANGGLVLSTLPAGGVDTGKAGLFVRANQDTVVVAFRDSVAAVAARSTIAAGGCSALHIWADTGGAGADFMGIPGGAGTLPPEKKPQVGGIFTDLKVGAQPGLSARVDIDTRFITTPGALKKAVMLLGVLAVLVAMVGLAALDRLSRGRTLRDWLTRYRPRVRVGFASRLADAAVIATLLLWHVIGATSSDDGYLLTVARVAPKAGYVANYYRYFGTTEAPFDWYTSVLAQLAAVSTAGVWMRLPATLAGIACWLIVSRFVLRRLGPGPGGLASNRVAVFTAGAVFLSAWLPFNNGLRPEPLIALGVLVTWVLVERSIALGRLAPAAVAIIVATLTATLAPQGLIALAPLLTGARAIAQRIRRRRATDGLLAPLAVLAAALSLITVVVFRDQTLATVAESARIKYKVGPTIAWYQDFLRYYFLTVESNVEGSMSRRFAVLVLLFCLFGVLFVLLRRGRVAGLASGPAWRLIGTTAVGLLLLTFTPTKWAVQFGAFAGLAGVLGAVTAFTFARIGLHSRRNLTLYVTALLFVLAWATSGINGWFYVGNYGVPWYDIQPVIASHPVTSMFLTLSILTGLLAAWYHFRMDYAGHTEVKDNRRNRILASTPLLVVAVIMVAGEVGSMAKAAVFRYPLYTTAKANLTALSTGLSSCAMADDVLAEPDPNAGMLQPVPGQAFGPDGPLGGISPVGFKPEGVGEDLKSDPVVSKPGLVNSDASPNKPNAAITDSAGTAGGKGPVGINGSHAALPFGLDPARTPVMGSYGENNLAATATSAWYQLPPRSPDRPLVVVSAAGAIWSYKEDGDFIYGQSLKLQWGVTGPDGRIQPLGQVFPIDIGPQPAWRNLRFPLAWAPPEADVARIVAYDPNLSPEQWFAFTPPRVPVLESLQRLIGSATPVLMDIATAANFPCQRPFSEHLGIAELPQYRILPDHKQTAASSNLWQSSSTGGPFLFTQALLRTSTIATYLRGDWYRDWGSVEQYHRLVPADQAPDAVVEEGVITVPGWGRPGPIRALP
In short: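 Cell-free competition arabinosyltransferase acceptor assay with membranes and [14C]DPA as glycosyl donor. The read-out is inhibition of [14C]Araf incorporation into the α(1→5)-linked 1-O-octyl arabinofuranosyl disaccharide acceptor at 0.4 mM. Test compounds were run at 3.6 mM, and IC50 values were also derived.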

SMILES	Activity
O[C@H]1[C@H](O)[C@@H](CN(CC2CCCCC2)CC2CCCCC2)O[C@@H]1CC[C@H]1O[C@H](CN(CC2CCCCC2)CC2CCCCC2)[C@@H](O)[C@@H]1O	Active
O[C@H]1[C@H](O)[C@@H](CN(CC2CCCCC2)CC2CCCCC2)O[C@@H]1/C=C/[C@H]1O[C@H](CN(CC2CCCCC2)CC2CCCCC2)[C@@H](O)[C@@H]1O	Active
O[C@@H]1[C@@H](OC[C@H]2O[C@H](CN(CC3CCCCC3)CC3CCCCC3)[C@@H](O)[C@@H]2O)O[C@H](CN(CC2CCCCC2)CC2CCCCC2)[C@H]1O	Active

The molecules below were run on Mycobacterium avium (assay: Antimycobacterial activity against Mycobacterium avium). Conditions: not given.
Assay type: functional
In short: as §1

SMILES	MIC [mg/L]
O[C@H]1[C@H](O)[C@@H](CN(CC2CCCCC2)CC2CCCCC2)O[C@@H]1CC[C@H]1O[C@H](CN(CC2CCCCC2)CC2CCCCC2)[C@@H](O)[C@@H]1O	16 (≈ 23.6 µM)
O[C@H]1[C@H](O)[C@@H](CN(CC2CCCCC2)CC2CCCCC2)O[C@@H]1/C=C/[C@H]1O[C@H](CN(CC2CCCCC2)CC2CCCCC2)[C@@H](O)[C@@H]1O	8 (≈ 11.9 µM)
O[C@@H]1[C@@H](OC[C@H]2O[C@H](CN(CC3CCCCC3)CC3CCCCC3)[C@@H](O)[C@@H]2O)O[C@H](CN(CC2CCCCC2)CC2CCCCC2)[C@H]1O	16 (≈ 23.6 µM)

These molecules were tested on Mycobacterium tuberculosis (assay: Antimycobacterial activity against Mycobacterium tuberculosis H37Ra). Conditions: not given.
Assay type: functional
In short: as §1

SMILES	MIC [mg/L]
O[C@H]1[C@H](O)[C@@H](CN(CC2CCCCC2)CC2CCCCC2)O[C@@H]1CC[C@H]1O[C@H](CN(CC2CCCCC2)CC2CCCCC2)[C@@H](O)[C@@H]1O	16 (≈ 23.6 µM)
O[C@H]1[C@H](O)[C@@H](CN(CC2CCCCC2)CC2CCCCC2)O[C@@H]1/C=C/[C@H]1O[C@H](CN(CC2CCCCC2)CC2CCCCC2)[C@@H](O)[C@@H]1O	8 (≈ 11.9 µM)
CC(C)(C)[Si](C)(C)O[C@H]1[C@H](O[Si](C)(C)C(C)(C)C)[C@@H](CN(CC2CCCCC2)CC2CCCCC2)O[C@@H]1CO[C@H]1O[C@H](CN(CC2CCCCC2)CC2CCCCC2)[C@@H](O)[C@@H]1O	> 12.8
CC[C@@H](CO)NCCN[C@@H](CC)CO [ETHAMBUTOL]	2 (≈ 9.79 µM)
O[C@@H]1[C@@H](OC[C@H]2O[C@H](CN(CC3CCCCC3)CC3CCCCC3)[C@@H](O)[C@@H]2O)O[C@H](CN(CC2CCCCC2)CC2CCCCC2)[C@H]1O	8 (≈ 11.8 µM)
CC(C)(C)[Si](C)(C)O[C@H]1[C@H](O[Si](C)(C)C(C)(C)C)[C@@H](CO[C@H]2O[C@H](CN=[N+]=[N-])[C@@H](O)[C@@H]2O)O[C@@H]1CN=[N+]=[N-]	16 (≈ 27.8 µM)
